Results on 25 molecules are retold here after ChEMBL document CHEMBL1949625, “Hydroxyl may not be indispensable for raltegravir: Design, synthesis and SAR Studies of raltegravir derivatives as HIV-1 inhibitors” (Eur J Med Chem, 2012).

What is called inhibition is the change of the read-out against control, counted positive when it falls. One may read the IC50 as the concentration that gives 50% inhibition.

Molecules are shown by their SMILES.

A short description of data set [1]: Cytotoxicity against human TZM-bl cells after 48 hrs by MTT assay. The class given is cell-based. In a few lines: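 TZM-bl cells plated and incubated 18 h at 37 °C, then exposed to compounds for 48 h. MTT (5 mg/mL, 20 uL) added for 3 h at 37 °C; plates shaken 10 min at room temperature. OD550 read with 690 nm reference.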
In data set [2] the test system is Human immunodeficiency virus 1. The data set can be described thus: Antiviral activity against HIV1 harboring VSV glycoprotein-G co-transfected with luciferase gene infected in human TZM-bl cells assessed as inhibition of viral replication at 10 uM after 48 hrs by microplate luminometer based luciferase assay. In kind it is functional. Particulars: for inhibition at 10 µM: Human immunodeficiency virus 1, TZM-bl, 48 h. In short, it runs like this:
(§1)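 TZM-bl cells seeded at 10^4 cells/well; next day compounds (from DMSO stocks) added, then pseudotyped virus; final DMSO 2% in all wells. Incubated 48 h at 37 °C, humidified CO2. Steady-glow substrate added directly, lysis 20 min in dark, luciferase luminescence read. AZT and MK-0518 as assay controls. Primary screen run at 10 μM.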

Data set [3] relates to Human immunodeficiency virus 1. As to the kind of experiment: Antiviral activity against HIV1 harboring VSV glycoprotein-G co-transfected with luciferase gene infected in human TZM-bl cells assessed as inhibition of viral replication after 48 hrs by microplate luminometer based luciferase assay. In kind it is functional, organism-based. Particulars: Human immunodeficiency virus 1, TZM-bl. In short, it runs like this: as §1

Turning to `COc1nc(C(C)(C)NC(=O)c2nnc(C)o2)nc(C(=O)NCc2ccc(F)cc2)c1[O-].[K+]`, the Activity entry in data set [1] is reported as “Non-toxic”. For the same molecule, the inhibition at 10 µM in data set [2] stood at 92.9%. The IC50 in data set [3] came out at 200 nM.

`COc1nc(C(C)(C)NC(=O)c2nnc(C)o2)nc(C(=O)NCc2ccc(F)cc2)c1O`: the Activity entry in data set [1] is recorded as “Non-toxic”. Moreover, the “inhibition (INH)” value in data set [2] turned out to be 94.1%.

As to `Cc1nnc(C(=O)NC(C)(C)c2nc(NCc3ccc(F)cc3)c(O)c(C(=O)NCc3ccc(F)cc3)n2)o1`, the Activity entry in data set [1] is on record as “Non-toxic”. Besides, the inhibition at 10 µM in data set [2] was determined as 47.5%.

Take `CC(=O)Oc1c(C(=O)NCc2ccc(F)cc2)nc(C(C)(C)NC(=O)c2nnc(C)o2)n(C)c1=O`: the Activity result in data set [1] is “Non-toxic”. Moreover, in data set [2], the inhibition at 10 µM amounted to 95.1%. Also, in data set [3], the IC50 was determined as 1 nM.

With `Cc1nnc(C(=O)NC(C)(C)c2nc(C(=O)NCc3ccc(F)cc3)c(OS(C)(=O)=O)c(=O)n2C)o1`, the Activity entry in data set [1] is given as “Non-toxic”. Also, the inhibition at 10 µM in data set [2] turned out to be 92.7%. In data set [3], the IC50 came to 2.4 nM.

As for `Cc1nnc(C(=O)NC(C)(C)c2nc(C(=O)NCc3ccc(F)cc3)c(OC(=O)c3ccccc3)c(=O)n2C)o1`, the Activity entry in data set [1] was “Non-toxic”. The inhibition at 10 µM in data set [2] is 100%. Besides, in data set [3], the IC50 came out at 4e-05 nM.

Regarding `Cc1cc(C)c(S(=O)(=O)Oc2c(C(=O)NCc3ccc(F)cc3)nc(C(C)(C)NC(=O)c3nnc(C)o3)n(C)c2=O)c(C)c1`, in data set [1], the Activity result is on record as “Non-toxic”. In addition, the inhibition at 10 µM in data set [2] is 94.9%. The IC50 in data set [3] amounted to 0.04 nM.

Turning to `COc1nc(C(C)(C)NC(=O)c2nnc(C)o2)nc(C(=O)NCc2ccc(F)cc2)c1OC(C)=O`, in data set [1], the Activity entry is “Non-toxic”. Further, in data set [2], the inhibition at 10 µM was determined as 94.2%. In addition, the IC50 in data set [3] stood at 7.3 nM.

As for `COc1nc(C(C)(C)NC(=O)c2nnc(C)o2)nc(C(=O)NCc2ccc(F)cc2)c1OS(C)(=O)=O`, the Activity result in data set [1] is recorded as “Non-toxic”. For the same molecule, the inhibition at 10 µM in data set [2] came to 88.3%. Further, the IC50 in data set [3] amounted to 32.8 nM.

Turning to `COc1nc(C(C)(C)NC(=O)c2nnc(C)o2)nc(C(=O)NCc2ccc(F)cc2)c1OC(=O)c1ccccc1`, the Activity entry in data set [1] was “Non-toxic”. In addition, the inhibition at 10 µM in data set [2] is 93.4%. For the same molecule, the IC50 in data set [3] amounted to 14.7 nM.

With `COc1nc(C(C)(C)NC(=O)c2nnc(C)o2)nc(C(=O)NCc2ccc(F)cc2)c1OS(=O)(=O)c1c(C)cc(C)cc1C`, in data set [1], the Activity entry is “Non-toxic”. Further, the inhibition at 10 µM in data set [2] was determined as 79.7%. The IC50 in data set [3] came out at 1200 nM.

As for `CCN(CC)C(=O)C(=O)NC(C)(C)c1nc(C(=O)OC)c(OC(=O)c2ccccc2)c(=O)n1C`, the Activity entry in data set [1] was “Non-toxic”. For the same molecule, the inhibition at 10 µM in data set [2] is -2.7%.

As to `CCN(CC)C(=O)C(=O)NC(C)(C)c1nc(C(=O)NCc2ccc(F)cc2)c(O)c(=O)n1C`, the Activity entry in data set [1] is given as “Non-toxic”. The inhibition at 10 µM in data set [2] was determined as 95.5%. In addition, the IC50 in data set [3] is 0.5 nM.

Take `CCN(CC)C(=O)C(=O)NC(C)(C)c1nc(C(=O)NCc2ccc(F)cc2)c(OC(C)=O)c(=O)n1C`: the Activity entry in data set [1] is on record as “Non-toxic”. Besides, in data set [2], the inhibition at 10 µM was found to be 94.2%. In data set [3], the IC50 turned out to be 0.062 nM.

As for `CCN(CC)C(=O)C(=O)NC(C)(C)c1nc(C(=O)NCc2ccc(F)cc2)c(OS(C)(=O)=O)c(=O)n1C`, the Activity entry in data set [1] is on record as “Non-toxic”. In addition, the inhibition at 10 µM in data set [2] is 93.7%. Moreover, in data set [3], the IC50 was 0.64 nM.

Take `CCN(CC)C(=O)C(=O)NC(C)(C)c1nc(C(=O)NCc2ccc(F)cc2)c(OC(=O)c2ccccc2)c(=O)n1C`: the Activity entry in data set [1] is “Non-toxic”. Further, in data set [2], the inhibition at 10 µM came out at 92.8%. Also, in data set [3], the IC50 came to 8e-05 nM.

With `CCN(CC)C(=O)C(=O)NC(C)(C)c1nc(C(=O)NCc2ccc(F)cc2)c(OS(=O)(=O)c2c(C)cc(C)cc2C)c(=O)n1C`, in data set [1], the Activity entry is reported as “Non-toxic”. Moreover, in data set [2], the inhibition at 10 µM stood at 77.7%. Moreover, the IC50 in data set [3] worked out at 0.3 nM.

As for `CCN(CC)C(=O)C(=O)NC(C)(C)c1nc(OC)c(OC(=O)c2ccccc2)c(C(=O)OC)n1`, the Activity result in data set [1] is recorded as “Non-toxic”. Moreover, in data set [2], the inhibition at 10 µM was 19.8%.

On to `CCN(CC)C(=O)C(=O)NC(C)(C)c1nc(OC)c(O)c(C(=O)NCc2ccc(F)cc2)n1`, for which, in data set [1], the Activity result is “Non-toxic”. In addition, the inhibition at 10 µM in data set [2] amounted to 44.9%.

In the case of `CCN(CC)C(=O)C(=O)NC(C)(C)c1nc(OC)c(OC(C)=O)c(C(=O)NCc2ccc(F)cc2)n1`, the Activity entry in data set [1] is recorded as “Non-toxic”. In addition, the inhibition at 10 µM in data set [2] came to 59.3%.

For the molecule `CCN(CC)C(=O)C(=O)NC(C)(C)c1nc(OC)c(OS(C)(=O)=O)c(C(=O)NCc2ccc(F)cc2)n1`, the Activity result in data set [1] is reported as “Non-toxic”. In addition, the inhibition at 10 µM in data set [2] amounted to 28.6%.

Take `CCN(CC)C(=O)C(=O)NC(C)(C)c1nc(OC)c(OC(=O)c2ccccc2)c(C(=O)NCc2ccc(F)cc2)n1`: the Activity result in data set [1] is listed as “Non-toxic”. Further, in data set [2], the inhibition at 10 µM is 52.1%.

On to `CCN(CC)C(=O)C(=O)NC(C)(C)c1nc(OC)c(OS(=O)(=O)c2c(C)cc(C)cc2C)c(C(=O)NCc2ccc(F)cc2)n1`, for which the Activity result in data set [1] is listed as “Non-toxic”. In data set [2], the inhibition at 10 µM worked out at 6%.

As for `Cc1nnc(C(=O)NC(C)(C)c2nc(C(=O)NCc3ccc(F)cc3)c(O)c(=O)n2C)o1` [RALTEGRAVIR POTASSIUM], the inhibition at 10 µM in data set [2] amounted to 95.1%. Further, the IC50 in data set [3] was 8 nM.

On to `Cc1cn([C@H]2C[C@H](N=[N+]=[N-])[C@@H](CO)O2)c(=O)[nH]c1=O` [ZIDOVUDINE], for which the inhibition at 10 µM in data set [2] came to 100%.
